Compound activity as filed in PubChem.
HSF1 inhib: HSF1 inhibition; NIH3T3-HGL HSE-luciferase, MG132-induced, luminescence 8 h; stronger effect = lower value; activity change, negative = inhibition, % at 7.5 µM (by protocol); 300,000 tested, 0.77% active; AID 2098;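 active = more than half of replicate wells show activity change below -50%, luminescence cut by over half; inconclusive = some wells, but at most half, below -50%; inactive = no replicate well below -50%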;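 note: luciferase reports HSF-1 transcriptional activity via heat shock element; 0% = median of DMSO wells and -100% = zero luminescence signal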
ALR inh: blocks human ALR sulfhydryl oxidase activity; P55789; purified ALR, DTT oxidation, H2O2 HRP-luminol luminescence; inhibition, % (test concentration not listed); 290,000 tested, 3.8% active;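 active = mean replicate inhibition above about 79%, with every replicate also reaching it, limit read from the data; inconclusive = only one of the two criteria met; inactive = mean below limit and not every replicate reaching it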
Target sequence (P55789 whole entry, looked up): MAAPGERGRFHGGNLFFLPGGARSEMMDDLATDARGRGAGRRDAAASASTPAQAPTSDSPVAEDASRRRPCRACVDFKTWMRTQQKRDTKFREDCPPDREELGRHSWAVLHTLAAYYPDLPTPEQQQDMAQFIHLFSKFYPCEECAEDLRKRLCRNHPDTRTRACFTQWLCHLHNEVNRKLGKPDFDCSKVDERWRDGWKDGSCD
AI-2 QS mod: modulates the Vibrio harveyi AI-2 quorum sensing system. Vibrio harveyi JMH597 AI-2 luminescence/OD600 ratio, 9 h; stronger effect = lower value; strain lacks LuxN and CqsS sensors; 0 = neutral-control median. activity change, % at 7.5 µM. 300,000 tested, 0.4% active; in the data active = activity change below about -75%, passing the limit was not always enough; inconclusive = no clear call, values can overlap the other calls;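 note: luminescence divided by OD600 gain over 9 h not by final OD600 alone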
HSF1 activator: increases HSF-1 driven luciferase reporter signal | activation, % at 9 µM | 300,000 tested, 1.7% active | NIH3T3-HGL HSF-1 luciferase reporter, MG132, 8 h; 100% = twice DMSO control signal;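 active = mean replicate activation of at least 50% with a set share of replicates each reaching 50%; inconclusive = only one of those two conditions met; inactive = mean below 50% and too few replicates reaching it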;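 note: 0% = median of the neutral control wells and 100% = twice that signal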
PHOSPHO1 block: inhibitors of human PHOSPHO1 phosphatase; 290,000 tested, 1.1% active; recombinant PHOSPHO1, absorbance phosphatase assay; inhibition, % at 13.3 µM; in the data active = inhibition above about 60%
Target sequence (Q8TCT1 whole entry, looked up): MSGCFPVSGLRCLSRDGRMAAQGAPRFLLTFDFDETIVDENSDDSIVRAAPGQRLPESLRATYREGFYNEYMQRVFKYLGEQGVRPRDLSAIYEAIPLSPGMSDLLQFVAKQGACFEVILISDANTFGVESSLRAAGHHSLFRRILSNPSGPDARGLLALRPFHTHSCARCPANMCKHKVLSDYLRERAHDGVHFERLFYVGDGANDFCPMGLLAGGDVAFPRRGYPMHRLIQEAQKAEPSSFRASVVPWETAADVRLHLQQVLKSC
core dimer inh: HCV core protein dimerization inhibition. TR-FRET GST/Flag-core106 dimerization, 1536-well. inhibition, % at 5 µM. 300,000 tested, 0.33% active;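 active = inhibition above the mean of all tested compounds plus 3 SD, set per screening campaign, cut at about 45% in these data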
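Material: Tagged HCV core106 pair (GST and Flag) | Amount: GST-core106 13.5 nM, Flag-core106 17 nM | Medium: KF-containing HEPES buffer, pH 7.45, DTT, CHAPS, BSA | Reagent: Eu donor and XL665 acceptor anti-tag antibodies | Schedule: 4 h at 22.5 °C | Technique: Time-resolved FRET, ex 340 nm, em 617 and 671 nm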
An asterisk follows results filed as active; ? = inconclusive; / = no result given. Compounds with a hit are over-represented: about 6.8% of the library has one in this group of screens.

SMILES | HSF1 inhib | ALR inh | AI-2 QS mod | HSF1 activator | PHOSPHO1 block | core dimer inh
O=C(Nc1ccccc1C(=O)N/N=C/c1ccc(O)cc1)c1ccccc1 | 15 | 94* | -6 | 30 | 4 | -3
CC1(C)CN(C(=S)Nc2ccc(F)cc2F)C1=O | -1 | -2 | 21 | 25 | 23 | -7
O=C(CC(=O)c1ccccc1O)c1ccc(F)cc1 | 38 | -4 | ? | 75* | 16 | -4
Cc1ccc(C(O)Cn2nc(C)cc2C)cc1 (stereo not given) | 17 | -2 | 1 | 40 | / | 12
O=C(O)CCCCCn1c(SCC(=O)c2ccc(O)c(O)c2)nc2ccsc2c1=O | 3 | 99* | 14 | 2 | 5 | -6
C=CCN1CCc2cc(O)c(O)cc2C(c2ccccc2)C1 (stereo not given) | / | 98* | / | / | / | 2
CCOc1ccccc1C(=O)Nc1nnc(SCC(=O)Nc2cc(C)on2)s1 | -27 | -7 | 21 | -32 | 11 | 7
O=C(C(=S)N1CCOCC1)c1c[nH]c2ccccc12 | -4 | 20 | / | -10 | 43 | -1
CC(C)(C)c1nnc(NC(=O)c2cccnc2)s1 | 6 | -2 | 16 | 8 | 51 | 11
O=C(/C=C/c1ccccc1)NC(=S)Nc1ccccc1O | 32 | -6 | -12 | 59* | 33 | -4
Cc1ccccc1CS(=O)(=O)c1nnc([C@H](CC(C)C)NC(=O)OC(C)(C)C)o1 | 74 | 64 | 16 | 107* | 21 | 2
CCN(CC)c1ccc(/C=N/NC(=O)c2ccco2)c(O)c1 | 12 | 97* | -27 | 14 | 20 | -18
Cc1ccc(NC2=NCC(Cc3ccc(Br)cc3)S2)cc1 (stereo not given) | 8 | -1 | -28 | 19 | 32 | 6
N=c1c(S(=O)(=O)c2ccc(Br)cc2)cc2c(=O)n3ccccc3nc2n1C1CCCC1 | 24 | 0 | 16 | 55* | 18 | 8
CCN(CC)Cc1ccccc1Sc1ccccc1 | -9 | / | -10 | -6 | -6 | 2
O=C(NCc1ccc2c(c1)OCO2)C1CC(=O)N(c2ccc(O)cc2)C1 (stereo not given) | -3 | 99* | 20 | 14 | 18 | 3
Cc1cc(NC(=O)CSc2nnc(-c3cccc(F)c3)n2N)no1 | / | 2 | / | / | / | /
O=C1CCCCC1C(Nc1ccc(Br)cc1)c1ccccc1 (stereo not given) | -8 | 29 | 26 | -2 | 6 | 4
O=C(c1oc2ccccc2c1N1CCCCC1)N1CCCCC1 | -6 | 99* | 21 | 7 | -45 | 6
C=CCc1cc(Cl)ccc1OCCOCCNCCOC | 6 | -28 | 23 | 8 | 23 | -8
Cn1ccnc1SCC(=O)c1c[nH]c2ccccc12 | 16 | 96* | 2 | 14 | -46 | -4
COc1cc(OC)cc(C(=O)NNC(=S)NC(=O)c2cccnc2)c1 | -3 | 98* | 91 | 24 | -104 | -3
COc1ccc(N2CCN(C(=O)CN(c3cccc(OC)c3)S(=O)(=O)c3ccccc3)CC2)cc1 | 2 | 38 | -4 | 0 | 43 | 5
COc1ccc(NC(=S)N(CCO)Cc2ccccc2)cc1 | 6 | 11 | 19 | 2 | 20 | -2
CC(C)COc1ccc(-c2cc(C(=O)NN)[nH]n2)cc1 | 12 | / | 33 | 52* | -9 | -10
SMILES | HSF1 inhib | ALR inh | AI-2 QS mod | HSF1 activator | PHOSPHO1 block | core dimer inh
CCOc1ccc(CCNC(=O)COC(=O)C2CC2)cc1OCC | -5 | / | 14 | 0 | / | -1
CCN1C(=O)/C(=C\c2ccc(F)cc2)N=C1SCC(=O)NCc1ccco1 | 5 | 95* | 9 | 11 | -7 | -4
CC(C)(C)[C@@H]1COC(=O)[C@H](Cc2ccc(F)cc2)C/C=C\C[C@@H](CC(=O)NCCO)C(=O)N1 | / | -2 | / | / | / | /
Cc1cc2nc(CO)[nH]c2cc1C | -5 | 6 | 16 | 13 | -5 | 4
Cc1ccc(OCC(=O)Nc2ccc3c(c2)OCCO3)cc1C | -63* | -9 | 4 | -59 | -20 | 1
Cc1csc(NC(=O)C(Cc2ccccc2)n2cccc2)n1 (stereo not given) | -14 | 6 | 16 | 2 | -3 | 18
COc1cccc(CN(C)C(=O)c2ccccc2Sc2ccccc2C#N)c1OC | 14 | -14 | 10 | 9 | 4 | /
Cc1nnc(SCC(=O)Nc2ccc3c(c2)OCCO3)n1N | -8 | -4 | 3 | 1 | 26 | -2
Cc1ccc(Cn2c(SCC(=O)Nc3cc(C)on3)nc3ccccc3c2=O)cc1 | 2 | -11 | 3 | 0 | -3 | 62*
CNc1c(N)c(=O)oc2ccccc12 | 10 | 93* | 1 | 34 | 2 | -8
Cc1cc(S(=O)(=O)Nc2ccc(C(=O)NCC(C)(C)N3CCOCC3)cc2)ccc1F | -68* | -2 | 4 | -75 | -1 | 0
CC(C)(C)OC(=O)NCc1ccc(CNC(=O)c2nc[nH]c2C(=O)N2CCN(c3ccccc3)CC2)cc1 | / | 6 | / | / | / | /
COc1ccc(CN2CCNC(=O)C2CC(=O)NCC2CCOCC2)cc1C (stereo not given) | 18 | / | 3 | ? | 36 | /
C=Cc1cccc(NC(=O)COc2ccccc2)c1 | 23 | -12 | -7 | 57* | 0 | -3
O=c1c2ccccc2nnn1COc1ccc(F)cc1Cl | 62 | -2 | 3 | 84* | -8 | -5
On1c(-c2ccccc2)nc2ccc(Cl)cc21 | 32 | / | 8 | 54* | 2 | -2
O=C(Nc1ccc(N2CCCCC2)cc1)c1ccccc1 | 15 | 43 | 5 | 20 | 25 | 6
O=C(O)C1Nc2c(O)cccc2C2C=CCC12 (stereo not given) | / | 12 | / | / | -6 | 50*
COc1cc(OC)c(C2CC(=O)N3CN(c4ccccc4)CSC3=C2C#N)cc1OC (stereo not given) | 0 | -12 | 19 | -8 | 103* | 3
COc1ccc(-c2nc(CS(=O)CC(=O)NCc3ccc4c(c3)OCO4)c(C)o2)cc1OC (stereo not given) | 2 | 99* | 21 | -6 | 15 | 11
CCOC(=O)c1oc2ccc(S(=O)(=O)n3nc(-c4ccc(OC)cc4)cc3N)cc2c1C | -1 | -18 | 36 | 2 | -1 | 47*
Cc1cccc(-n2nc3c(c2NC(=O)c2ccco2)CSC3)c1C | 2 | 53 | 17 | 12 | 39 | 49*
